Measured values pooled from the literature.
Protocols differ between the studies behind these lines. Values after ≈ are worked out from the molar mass of the structure shown.
CYP2B6: Cytochrome P450 2B6 (CYP2B6, Homo sapiens, UniProt P20813)

| Compound | target or system | assay | system | setting | quantity | value |
| --- | --- | --- | --- | --- | --- | --- |
| CC(C)n1ncc2c(C(=O)NCC3(C)CNC3)cc(C3CC3)nc21 | HeLa | cell growth or viability, neutral red |  | 0.11 µM | viability | 99.9% |
| Cc1cc(S(=O)(=O)N[C@H]2CC[C@H](CN3CCN(c4ccc(C5CCC(=O)NC5=O)c(Cl)c4)CC3)CC2)ccc1Nc1ncc(C(F)(F)F)c(N2CCC[C@](C)(O)C2)n1 (some centres unmarked) |  |  | rat, plasma | intravenous, 2 mg/kg | clearance | 15 mL/min/kg |
| CSc1ccccc1C(=O)NCCn1cc(C(=O)NCc2cccc(C)n2)c(=O)c2cc3c(cc21)OCO3 | CYP2B6 | enzyme activity, inhibitor | human, liver microsomes | 20 min, without NADPH, with preincubation | IC50 | > 100 µM |
| c1ccc(Oc2ccc(Nc3ccc4ncc(OCC5CCNCC5)nc4c3)cc2)cc1 | HeLa | cell growth or viability, XTT |  | 7 days | EC50 | 20.9 µM |
| CC(C)[C@@H]1NC(=O)[C@@H](CCCNC(=N)N)NC(=O)[C@H](C)NC(=O)[C@@H](CCCN)NC(=O)[C@H](Cc2ccccc2)NC(=O)[C@@H](Cc2ccccc2)NC1=O |  | haemolysis | human | 100 µM | haemolysis | < 10% |
| OCc1ccc(-c2nn(Cc3ccccc3)c3ccccc23)o1 | CYP2B6 | enzyme activity, inhibitor | human, liver microsomes |  | IC50 | 5.1 µM |
| CNS(=O)(=O)c1ccc(Nc2ncc(C(F)(F)F)c(N3CCC(C)(O)CC3)n2)c(C)c1 |  |  | rat, plasma | intravenous, 2 mg/kg | clearance | 52 mL/min/kg |
| C[C@H]1Oc2cc(cnc2N)-c2c(nn(C)c2C#N)CN(C)C(=O)c2ccc(F)cc21 |  |  | male Sprague-Dawley rat, plasma | oral, 5 mg/kg, single dose | CL/F | 50 mL/min/kg |
| CSc1ccccc1C(=O)NCCn1cc(C(=O)NCc2cccc(C)n2)c(=O)c2cc3c(cc21)OC(F)(F)O3 | CYP2B6 | enzyme activity, inhibitor | human, liver microsomes | 20 min, without NADPH, with preincubation | IC50 | > 100 µM |
| c1ccc(COc2ccc(Nc3ccc4ncc(OCC5CCNCC5)nc4c3)cc2)cc1 | HeLa | cell growth or viability, XTT |  | 7 days | EC50 | > 30 µM |
| Cc1cc(S(=O)(=O)N[C@]2(C)C[C@@H](N3CCN(CC4CCN(c5ccc6c(c5F)n(C)c(=O)n6C5CCC(=O)NC5=O)CC4)CC3)C2)ccc1Nc1ncc(C(F)(F)F)c(N2CCC[C@](C)(O)C2)n1 (some centres unmarked) |  |  | rat, plasma | intravenous, 2 mg/kg | clearance | 62 mL/min/kg |
| CCCCCCCCCCCCCCCCCC(=O)O | HeLa | cell growth or viability, MTT |  | 48 h | CC50 | 90.6 µg/mL (≈ 318 µM) |
| Cc1cc(S(=O)(=O)NC2CC(N3CCN(CC4CCN(c5ccc(NC6CCC(=O)NC6=O)cc5C)CC4)CC3)C2)ccc1Nc1ncc(C(F)(F)F)c(N2CCC[C@](C)(O)C2)n1 (some centres unmarked) |  |  | rat, plasma | intravenous, 2 mg/kg | clearance | 26 mL/min/kg |
| CC(C)[C@@H]1NC(=O)[C@@H](CCCCN)NC(=O)[C@H]([C@@H](C)O)NC(=O)[C@@H](CCCN)NC(=O)[C@H](Cc2ccccc2)NC(=O)[C@@H](Cc2ccccc2)NC1=O |  | haemolysis | human | 100 µM | haemolysis | < 10% |
